Assay results from ChEMBL document CHEMBL1153403, “Design, synthesis, and evaluation of novel fluoroquinolone-aminoglycoside hybrid antibiotics” (J Med Chem, 2009).
In brackets after ≈: the same amount, converted by molar mass.

Legend:
Escherichia coli [1] = assay: Antibacterial activity against Escherichia coli R477-100 by double-microdilution method; type: functional
Escherichia coli [2] = assay: Antibacterial activity against Escherichia coli ATCC 25922 by double-microdilution method; type: functional
Escherichia coli [3] = assay: Antibacterial activity against kanamycin-resistant Escherichia coli AG100B expressing aminoglycosides resistant APH(3')-1 enzyme by double-microdilution method; type: functional
Escherichia coli [4] = assay: Antibacterial activity against kanamycin-resistant Escherichia coli AG100A expressing aminoglycosides resistant APH(3')-1 enzyme by double-microdilution method; type: functional
Bacillus subtilis = assay: Antibacterial activity against aminoglycosides-susceptible Bacillus subtilis ATCC 6633 by double-microdilution method; type: functional
Staphylococcus aureus = assay: Antibacterial activity against methicillin-resistant Staphylococcus aureus ATCC 43300 by double-microdilution method; type: functional
Escherichia coli [5] = assay: Antibacterial activity against Escherichia coli XL1-blue by double-microdilution method; type: functional
Escherichia coli [6] = assay: Antibacterial activity against aminoglycosides-resistant Escherichia coli XL1-blue harboring pSF815 expressing AAC(6')-APH(2'') enzyme by double-microdilution method; type: functional
Escherichia coli [7] = assay: Resistance index, MIC for aminoglycosides-resistant Escherichia coli XL1-blue harboring pSF815 expressing AAC(6')-APH(2'') enzyme to MIC for Escherichia coli XL1-blue; type: functional
In short: (§1)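 Ratio of MIC on the plasmid-bearing resistant strain to MIC on its background strain (pETSACG1 vs BL21; pET9d or pSF815 vs XL1 blue). MICs by NCCLS double microdilution from starting concentrations of 384 and 1.5 µg/mL, in duplicate, two to four experiments.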

Escherichia coli [8] = assay: Antibacterial activity against aminoglycosides-resistant Escherichia coli XL1-blue harboring pET9d expressing APH(3')-1a enzyme by double-microdilution method; type: functional
Escherichia coli [9] = assay: Resistance index, MIC for aminoglycosides-resistant Escherichia coli XL1-blue harboring pET9d expressing APH(3')-1a enzyme to MIC for Escherichia coli XL1-blue; type: functional; in short: as §1
Escherichia coli [10] = assay: Antibacterial activity against Escherichia coli BL21 by double-microdilution method; type: functional
Escherichia coli [11] = assay: Antibacterial activity against aminoglycosides-resistant Escherichia coli BL21 harboring pETSACG1 expressing APH(3')-3a enzyme by double-microdilution method; type: functional
Escherichia coli [12] = assay: Resistance index, MIC for aminoglycosides-resistant Escherichia coli BL21 harboring pETSACG1 expressing APH(3')-3a enzyme to MIC for Escherichia coli BL21; type: functional; in short: as §1
[13] = Inhibition of Escherichia coli DNA gyrase assessed as reduction in relaxed pBR322 DNA supercoiling activity after 1 hr by electrophoresis; details: read-out: IC50
In short: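 Supercoiling of relaxed pBR322 (12.5 ng/µL) by E. coli DNA gyrase in 35 mM Tris-Cl pH 7.5 with 24 mM KCl, 4 mM MgCl₂, 2 mM DTT, 1.8 mM spermidine, 1 mM ATP, 6.5% glycerol and 0.1 mg/mL BSA. Incubated 37 °C for 1 h, stopped with loading dye plus chloroform/isoamyl alcohol, and resolved on 1% agarose. IC50 is the concentration halving activity versus drug-free control.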

[14] = Inhibition of Escherichia coli topoisomerase 4 assessed as reduction in supercoiled pBR322 DNA relaxation activity after 30 mins by electrophoresis; details: read-out: IC50
In short: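 E. coli TopoIV relaxation of supercoiled pBR322 in 40 mM HEPES-KOH pH 7.6 with 100 mM potassium glutamate, 10 mM Mg(OAc)₂, 10 mM DTT, 1 mM ATP and 50 µg/mL albumin. Incubated 37 °C for 30 min, stopped with EDTA, loading dye and chloroform/isoamyl alcohol, then run on 1% agarose. Supercoiled DNA percentage was quantified from gel images. IC50 is the 50% reduction versus drug-free control.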

Escherichia coli [15] = assay: Inhibition of protein synthesis in Escherichia coli S30 extracts assessed as luciferase activity after 1 hr by coupled transcription/translation assay; type: functional
In short: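 Coupled transcription/translation of the pBESTluc plasmid in E. coli S30 extract with varying compound concentrations, 37 °C for 60 min. Reactions were cooled on ice, diluted in Tris-phosphate pH 7.8 reagent, and luciferase luminescence was read immediately after substrate addition. IC50 came from concentration-response curves fitted to at least two independent experiments.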

## NC[C@@H]1O[C@H](O[C@H]2[C@@H](O)[C@H](O[C@@H]3[C@@H](O)[C@H](N)C[C@H](N)[C@H]3O[C@H]3O[C@H](CN)[C@@H](O)[C@H](O)[C@H]3N)O[C@@H]2C(=O)Nc2ccc(-c3cn(CCCCCCN4CCN(c5cc6c(cc5F)c(=O)c(C(=O)O)cn6C5CC5)CC4)nn3)cc2)[C@H](N)[C@@H](O)[C@@H]1O
Escherichia coli [1]
  MIC: 6 µg/mL (≈ 5.07 µM)
Escherichia coli [2]
  MIC: 6 µg/mL (≈ 5.07 µM)
Escherichia coli [3]
  MIC: 12 µg/mL (≈ 10.1 µM)
Escherichia coli [4]
  MIC: 1.5 µg/mL (≈ 1.27 µM)
Bacillus subtilis
  MIC: 12 µg/mL (≈ 10.1 µM)
Staphylococcus aureus
  MIC: 48 µg/mL (≈ 40.5 µM)

## NC[C@@H]1O[C@H](O[C@H]2[C@@H](O)[C@H](O[C@@H]3[C@@H](O)[C@H](N)C[C@H](N)[C@H]3O[C@H]3O[C@H](CN)[C@@H](O)[C@H](O)[C@H]3N)O[C@@H]2C(=O)Nc2ccc(-c3cn(CCCCCN4CCN(c5cc6c(cc5F)c(=O)c(C(=O)O)cn6C5CC5)CC4)nn3)cc2)[C@H](N)[C@@H](O)[C@@H]1O
Escherichia coli [1]
  MIC: 12 µg/mL (≈ 10.3 µM)
Escherichia coli [2]
  MIC: 6 µg/mL (≈ 5.13 µM)
Escherichia coli [3]
  MIC: 24 µg/mL (≈ 20.5 µM)
Escherichia coli [4]
  MIC: 1.5 µg/mL (≈ 1.28 µM)
Bacillus subtilis
  MIC: 12 µg/mL (≈ 10.3 µM)
Staphylococcus aureus
  MIC: 48 µg/mL (≈ 41 µM)

## NC[C@@H]1O[C@H](O[C@H]2[C@@H](O)[C@H](O[C@@H]3[C@@H](O)[C@H](N)C[C@H](N)[C@H]3O[C@H]3O[C@H](CN)[C@@H](O)[C@H](O)[C@H]3N)O[C@@H]2C(=O)NCc2cn(Cc3ccc(CN4CCN(c5cc6c(cc5F)c(=O)c(C(=O)O)cn6C5CC5)CC4)cc3)nn2)[C@H](N)[C@@H](O)[C@@H]1O
Escherichia coli [1]
  MIC: 6 µg/mL (≈ 5.25 µM)
Escherichia coli [2]
  MIC: 6 µg/mL (≈ 5.25 µM)
Escherichia coli [3]
  MIC: 12 µg/mL (≈ 10.5 µM)
Escherichia coli [4]
  MIC: 1.5 µg/mL (≈ 1.31 µM)
Bacillus subtilis
  MIC: 3 µg/mL (≈ 2.63 µM)
Staphylococcus aureus
  MIC: 3 µg/mL (≈ 2.63 µM)
Escherichia coli [5]
  MIC: 6 µg/mL (≈ 5.25 µM)
Escherichia coli [6]
  MIC: 6 µg/mL (≈ 5.25 µM)
Escherichia coli [7]
  Ratio: 1
Escherichia coli [8]
  MIC: 6 µg/mL (≈ 5.25 µM)
Escherichia coli [9]
  Ratio: 1
Escherichia coli [10]
  MIC: 0.4 µg/mL (≈ 0.35 µM)
Escherichia coli [11]
  MIC: 0.4 µg/mL (≈ 0.35 µM)
Escherichia coli [12]
  Ratio: 1

## NC[C@@H]1O[C@H](O[C@H]2[C@@H](O)[C@H](O[C@@H]3[C@@H](O)[C@H](N)C[C@H](N)[C@H]3O[C@H]3O[C@H](CN)[C@@H](O)[C@H](O)[C@H]3N)O[C@@H]2C(=O)NCc2cn(CCOCCN3CCN(c4cc5c(cc4F)c(=O)c(C(=O)O)cn5C4CC4)CC3)nn2)[C@H](N)[C@@H](O)[C@@H]1O
Escherichia coli [1]
  MIC: 12 µg/mL (≈ 10.8 µM)
Escherichia coli [2]
  MIC: 6 µg/mL (≈ 5.4 µM)
Escherichia coli [3]
  MIC: 12 µg/mL (≈ 10.8 µM)
Escherichia coli [4]
  MIC: 1.5 µg/mL (≈ 1.35 µM)
Bacillus subtilis
  MIC: 12 µg/mL (≈ 10.8 µM)
Staphylococcus aureus
  MIC: 24 µg/mL (≈ 21.6 µM)

## NC[C@@H]1O[C@H](O[C@H]2[C@@H](O)[C@H](O[C@@H]3[C@@H](O)[C@H](N)C[C@H](N)[C@H]3O[C@H]3O[C@H](CN)[C@@H](O)[C@H](O)[C@H]3N)O[C@@H]2C(=O)NCc2cn(CCN3CCN(c4cc5c(cc4F)c(=O)c(C(=O)O)cn5C4CC4)CC3)nn2)[C@H](N)[C@@H](O)[C@@H]1O
Escherichia coli [1]
  MIC: 12 µg/mL (≈ 11.3 µM)
Escherichia coli [2]
  MIC: 6 µg/mL (≈ 5.63 µM)
Escherichia coli [3]
  MIC: 12 µg/mL (≈ 11.3 µM)
Escherichia coli [4]
  MIC: 1.5 µg/mL (≈ 1.41 µM)
Bacillus subtilis
  MIC: 3 µg/mL (≈ 2.81 µM)
Staphylococcus aureus
  MIC: 24 µg/mL (≈ 22.5 µM)

## O=C(O)c1cn(C2CC2)c2cc(N3CCNCC3)c(F)cc2c1=O [CIPROFLOXACIN]
Escherichia coli [4]
  MIC: < 0.005 µg/mL
Bacillus subtilis
  MIC: 0.02 µg/mL (≈ 0.0604 µM)
Staphylococcus aureus
  MIC: 0.2 µg/mL (≈ 0.604 µM)
Escherichia coli [10]
  MIC: < 0.005 µg/mL
[13]
  IC50: 1300 nM
[14]
  IC50: 10800 nM
Escherichia coli [15]
  IC50: Not Active

## NC[C@@H]1O[C@H](O[C@H]2[C@@H](O)[C@H](O[C@@H]3[C@@H](O)[C@H](N)C[C@H](N)[C@H]3O[C@H]3O[C@H](CN)[C@@H](O)[C@H](O)[C@H]3N)O[C@@H]2C(=O)Nc2ccc(-c3cn(CC(O)CN4CCN(c5cc6c(cc5F)c(=O)c(C(=O)O)cn6C5CC5)CC4)nn3)cc2)[C@H](N)[C@@H](O)[C@@H]1O (stereo not given in full)
Escherichia coli [1]
  MIC: 6 µg/mL (≈ 5.18 µM)
Escherichia coli [2]
  MIC: 3 µg/mL (≈ 2.59 µM)
Escherichia coli [3]
  MIC: 6 µg/mL (≈ 5.18 µM)
Escherichia coli [4]
  MIC: 0.75 µg/mL (≈ 0.648 µM)
Bacillus subtilis
  MIC: 6 µg/mL (≈ 5.18 µM)
Staphylococcus aureus
  MIC: 24 µg/mL (≈ 20.7 µM)
[13]
  IC50: 73 nM
[14]
  IC50: 580 nM
Escherichia coli [15]; Escherichia coli, 1 h, read-out: IC50
  IC50: 2200 nM

## NC[C@@H]1O[C@H](O[C@H]2[C@@H](O)[C@H](O[C@@H]3[C@@H](O)[C@H](N)C[C@H](N)[C@H]3O[C@H]3O[C@H](CN)[C@@H](O)[C@H](O)[C@H]3N)O[C@@H]2C(=O)Nc2ccc(-c3cn(Cc4cccc(CN5CCN(c6cc7c(cc6F)c(=O)c(C(=O)O)cn7C6CC6)CC5)c4)nn3)cc2)[C@H](N)[C@@H](O)[C@@H]1O
Escherichia coli [1]
  MIC: 6 µg/mL (≈ 4.98 µM)
Escherichia coli [2]
  MIC: 12 µg/mL (≈ 9.96 µM)
Escherichia coli [3]
  MIC: 12 µg/mL (≈ 9.96 µM)
Escherichia coli [4]
  MIC: 1.5 µg/mL (≈ 1.25 µM)
Bacillus subtilis
  MIC: 6 µg/mL (≈ 4.98 µM)
Staphylococcus aureus
  MIC: 12 µg/mL (≈ 9.96 µM)
